The values below come from ChEMBL document CHEMBL3259625 (ACS Med Chem Lett, 2014).

Data set [1] is described as follows: (§1) Half life in rat liver microsomes at 1 uM by LC-MS/MS analysis in presence of NADPH. Conditions: liver microsomes. In kind it is ADME. The method in brief: (§2)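 Microsomal stability was measured in human, rat and mouse liver microsomes, with sunitinib run in parallel as the reference compound.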
A general note: Liver microsomes are vesicles of endoplasmic reticulum, rich in cytochrome P450 enzymes.

The test system of another data set is Liver. The experiment in a line: (§3) Half life in mouse liver microsomes at 1 uM by LC-MS/MS analysis in presence of NADPH. The format is ADME. The conditions noted are these: microsomes, 1 µM. The method in brief:
as §2

The subject of data set [2] is Liver microsome. The experiment in a line: (§4) Half life in human liver microsomes at 1 uM by LC-MS/MS analysis in presence of NADPH. The conditions noted are these: microsomes, 1 µM. In kind it is ADME. The method in brief: as §2
The target in the next data set is CYP3A4 (Homo sapiens, UniProt P08684). The experiment in a line: (§5) Inhibition of CYP3A4 in human liver microsomes assessed as midazolam hydroxylation to 1'-hydroxymidazolam at 1 uM after 10 mins in presence of NADPH. In kind it is ADME. The conditions noted are these: liver microsomes, probe midazolam.
CYP3A4, sequence (P08684 whole entry): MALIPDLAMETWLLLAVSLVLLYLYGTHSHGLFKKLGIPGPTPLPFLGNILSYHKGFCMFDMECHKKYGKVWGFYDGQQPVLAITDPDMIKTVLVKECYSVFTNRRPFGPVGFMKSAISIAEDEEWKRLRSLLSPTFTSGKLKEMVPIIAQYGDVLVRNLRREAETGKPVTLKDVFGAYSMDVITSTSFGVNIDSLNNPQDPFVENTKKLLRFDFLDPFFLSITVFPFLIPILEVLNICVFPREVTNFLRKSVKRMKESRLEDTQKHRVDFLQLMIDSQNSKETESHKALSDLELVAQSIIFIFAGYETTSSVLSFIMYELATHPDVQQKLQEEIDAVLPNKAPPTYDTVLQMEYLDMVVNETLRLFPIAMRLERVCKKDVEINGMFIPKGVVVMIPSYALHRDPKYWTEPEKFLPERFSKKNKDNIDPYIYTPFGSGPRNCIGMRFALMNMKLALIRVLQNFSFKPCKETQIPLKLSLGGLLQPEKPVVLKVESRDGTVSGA
The nature of data set [3]: as §3. The format is ADME. The conditions noted are these: liver microsomes. The essentials:
as §2

A further data set has as its target CYP2C9 (Homo sapiens, UniProt P11712). Kind of data set: (§6) Inhibition of CYP2C9 in human liver microsomes assessed as tolbutamide hydroxylation to hydroxytolbutamide at 1 uM after 10 mins in presence of NADPH. In kind it is ADME. Conditions: liver microsomes, probe tolbutamide.
The target of another data set is CYP2D6 (Homo sapiens, UniProt P10635). The experiment in a line: (§7) Inhibition of CYP2D6 in human liver microsomes assessed as bufuralol hydroxylation to 4'-hydroxybufuralol at 1 uM after 10 mins in presence of NADPH. The format is ADME. Conditions: liver microsomes, probe bufuralol.
CYP2D6, sequence (P10635 whole entry): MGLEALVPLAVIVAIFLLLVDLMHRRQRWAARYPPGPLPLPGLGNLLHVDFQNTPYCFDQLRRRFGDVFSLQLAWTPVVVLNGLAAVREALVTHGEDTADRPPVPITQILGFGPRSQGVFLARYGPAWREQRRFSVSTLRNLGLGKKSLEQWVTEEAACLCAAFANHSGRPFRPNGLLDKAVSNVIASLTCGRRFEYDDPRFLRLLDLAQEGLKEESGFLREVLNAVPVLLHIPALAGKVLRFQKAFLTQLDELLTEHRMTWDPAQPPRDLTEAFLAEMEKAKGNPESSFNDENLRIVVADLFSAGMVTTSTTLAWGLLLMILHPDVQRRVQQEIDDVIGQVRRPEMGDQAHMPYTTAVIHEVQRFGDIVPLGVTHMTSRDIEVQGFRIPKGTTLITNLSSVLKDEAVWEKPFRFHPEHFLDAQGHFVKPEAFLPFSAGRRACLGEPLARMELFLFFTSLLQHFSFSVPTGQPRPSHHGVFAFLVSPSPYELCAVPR
A further data set concerns the target T1, CYP1A2 (Homo sapiens, UniProt P05177).
T1 sequence (P05177 whole entry): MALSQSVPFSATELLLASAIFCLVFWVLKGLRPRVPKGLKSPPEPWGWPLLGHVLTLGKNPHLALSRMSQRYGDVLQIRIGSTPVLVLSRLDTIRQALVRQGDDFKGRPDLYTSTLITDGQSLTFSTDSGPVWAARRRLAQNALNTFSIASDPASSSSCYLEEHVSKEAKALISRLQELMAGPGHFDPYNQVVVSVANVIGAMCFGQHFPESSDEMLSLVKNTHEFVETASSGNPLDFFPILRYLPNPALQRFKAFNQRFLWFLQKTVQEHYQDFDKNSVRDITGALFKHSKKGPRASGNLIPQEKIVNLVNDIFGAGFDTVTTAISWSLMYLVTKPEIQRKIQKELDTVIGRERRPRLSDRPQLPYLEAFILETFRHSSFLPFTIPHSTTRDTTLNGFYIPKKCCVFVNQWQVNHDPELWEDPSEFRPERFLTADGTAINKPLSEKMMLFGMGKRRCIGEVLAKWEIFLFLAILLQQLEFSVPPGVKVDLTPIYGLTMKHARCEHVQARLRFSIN
The experiment in a line: (§8) Inhibition of CYP1A2 in human liver microsomes assessed as phenacetin […] to acetaminophen at 1 uM after 10 mins in presence of NADPH. Conditions: liver microsomes, probe phenacetin. In kind it is ADME.

A short description of data set [4]: as §4. The format is ADME. Conditions: liver microsomes. The essentials:
as §2

The subject of a further data set is Trypanosoma cruzi. The experiment in a line: Antitrypanosomal activity against trypomastigotes of Trypanosoma cruzi CA-I/72 infected in mouse C2C12 cells after 72 hrs. In kind it is functional, organism-based. The conditions noted are these: CA-I/72, C2C12, 72 h. The essentials: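 EC50 derived from dose–response curves against T. cruzi in infected mouse C2C12 myoblasts.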

The next data set concerns the target Cytochrome P450 3A4 (Homo sapiens, UniProt P08684). Described as §5. The conditions noted are these: microsomes, 10 min, 1 µM. In kind it is ADME.
Data set [5] has as its system Liver microsome. The description is as §1. In kind it is ADME. Conditions: microsomes, 1 µM. The essentials:
as §2

The next data set has as its target Cytochrome P450 2C9 (Homo sapiens, UniProt P11712). The data set is described as §6. The format is ADME. Conditions: microsomes, 10 min, 1 µM.
In the next data set the target is Cytochrome P450 2D6 (Homo sapiens, UniProt P10635). Described as §7. The conditions noted are these: microsomes, 10 min, 1 µM. In kind it is ADME.
Cytochrome P450 2D6, sequence (P10635 whole entry): as the sequence (P10635 whole entry) above
Another data set concerns the target T2, Cytochrome P450 1A2 (Homo sapiens, UniProt P05177).
T2 sequence (P05177 whole entry): T1 sequence (P05177 whole entry)
The data set is described as §8. The conditions noted are these: microsomes, 10 min, 1 µM. The format is ADME.

CYP2C9, sequence (P11712 whole entry): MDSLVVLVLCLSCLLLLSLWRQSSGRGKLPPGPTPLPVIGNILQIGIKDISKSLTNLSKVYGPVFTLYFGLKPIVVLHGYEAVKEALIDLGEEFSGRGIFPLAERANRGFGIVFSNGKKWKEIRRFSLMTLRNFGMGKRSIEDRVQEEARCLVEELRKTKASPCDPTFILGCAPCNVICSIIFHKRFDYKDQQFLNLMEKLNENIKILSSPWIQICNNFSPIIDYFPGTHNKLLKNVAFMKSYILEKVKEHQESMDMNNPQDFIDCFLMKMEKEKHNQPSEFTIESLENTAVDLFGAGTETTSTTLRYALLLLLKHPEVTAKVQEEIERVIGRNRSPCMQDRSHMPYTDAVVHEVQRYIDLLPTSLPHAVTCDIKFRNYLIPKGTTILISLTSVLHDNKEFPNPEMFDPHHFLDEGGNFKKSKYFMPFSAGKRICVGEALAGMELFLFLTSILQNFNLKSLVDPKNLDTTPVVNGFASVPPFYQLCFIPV
Cytochrome P450 3A4, sequence (P08684 whole entry): as the sequence (P08684 whole entry) above
Cytochrome P450 2C9, sequence (P11712 whole entry): as the sequence (P11712 whole entry) above

`O=C(N[C@H](Cc1c[nH]c2ccccc12)C(=O)Nc1ccncc1)c1ccc(-c2cccc(F)c2)cc1F`: the half-life (usually the time needed for the level to fall by half in the phase considered) at 1 µM in data set [1] is 20 min. Besides, the t1/2 is 27 min in the data set with Liver and 18 min in the data set on Liver microsome [2].
Turning to `O=C(N[C@H](Cc1c[nH]c2ccccc12)C(=O)Nc1ccncc1)c1ccc(N2CCN(c3cccc(C(F)(F)F)c3)CC2)cc1F`, the inhibition – broadly, the drop in the measured response relative to a control, in per cent – at 10 min, 1 µM was found to be 86% at CYP3A4, 96% at CYP2C9, 74% on CYP2D6 and 10% on CYP1A2. Besides, the half-life at 1 µM in data set [1] stood at 24 min; in data set [3] it was 11 min; in [4] it was 8 min. Further, in the data set with Trypanosoma cruzi, the 50% effective concentration (EC50) (as a rule, the midpoint of the concentration-response curve) came out at 0.47 nM.
For `O=C(N[C@H](Cc1c[nH]c2ccccc12)C(=O)Nc1ccncc1)c1ccc(-c2ccc(OCc3ccc(F)cc3F)c(F)c2)cc1F`, the inhibition at 10 min, 1 µM on CYP3A4 is 38%; on CYP2C9, 84%; at CYP2D6 it was 21%; at CYP1A2, -9%. The half-life at 1 µM was found to be 30 min in data set [1], 34 min in data set [3] and 25 min in [4]. In the data set on Trypanosoma cruzi, this compound yielded an EC50 of 0.6 nM.
Turning to `O=C(N[C@H](Cc1c[nH]c2ccccc12)C(=O)Nc1ccncc1)c1ccc(-c2ccc(OCc3ccc(F)cc3)c(C(F)(F)F)c2)cc1F`, the inhibition at 10 min, 1 µM at CYP3A4 was 15%; on CYP2C9, 41%; on CYP2D6, -17%; on CYP1A2 it was -26%. The values for the half-life at 1 µM in data set [1], in data set [3] and in [4] were 53 min, 51 min and 29 min, respectively. The compound also gave a half-maximal effective concentration (EC50) with Trypanosoma cruzi of 9.2 nM.
On to `O=C(N[C@H](Cc1c[nH]c2ccccc12)C(=O)Nc1ccncc1)c1ccc(-c2ccc(C(F)(F)F)c(F)c2)cc1F`, for which the inhibition at 10 min, 1 µM on CYP3A4 was 24%; at CYP2C9, 92%; on CYP2D6, 27%; at CYP1A2 it was -4%. The half-life at 1 µM turned out to be 39 min in data set [1], 69 min in data set [3] and 45 min in data set [4]. In the data set on Trypanosoma cruzi, this compound gave an EC50 of 2.9 nM.
For `O=C(N[C@H](Cc1c[nH]c2ccccc12)C(=O)Nc1ccncc1)c1ccc(-c2cc(F)ccc2F)cc1F`, the “inhibition (INH)” value is 74% on Cytochrome P450 3A4, 92% on Cytochrome P450 2C9, 47% at Cytochrome P450 2D6 and 3% at Cytochrome P450 1A2. In addition, the t1/2 with Liver microsome [5] and in the data set on Liver microsome [2] was 17 min in each case. In addition, the EC50 in the data set on Trypanosoma cruzi was determined as 1.3 nM.
As to `O=C(N[C@H](Cc1c[nH]c2ccccc12)C(=O)Nc1ccncc1)c1ccc(-c2ccc(F)c(F)c2)cc1F`, the values for the t1/2 in the data set with Liver and in the data set with Liver microsome [2] were 39 min and 18 min, respectively.
